In ChEMBL document CHEMBL3352339, “Implications of N-capped urea/thiourea and C-capped 3-(1-piperazinyl)-1,2-benzisothiazole with bridging Gly-Val/Phe-Gly-Val-Pro as therapeutic targets” (Eur J Med Chem, 2014):
pIC50: −log10 of the molar value. In brackets after ≈: the same amount, converted by molar mass. Starred links: 1 amine or outer side, 2 acyl side, 3 side chain; linkers in the order of their positions; H or OH if unused. Residues, ends and D or L forms follow the SMILES beside them. *: point of attachment. X1 = c1ccc2c(N3CCN(*)CC3)nsc2c1; NH(2-F-phenyl) = Fc1ccccc1N*; X2 = Fc1ccc(NC(=S)*)cc1; Boc = CC(C)(C)OC(=O)*; CO = O=C([*:1])[*:2]

How the values were obtained:
Fusarium oxysporum [1] = test: Antifungal activity against Fusarium oxysporum at 50 ug/mL incubated for 3 days by agar well diffusion method; type: functional; settings: 72 h, read-out: IZ
How it was run: (§1)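 Fungal growth inhibition measured by agar well diffusion, with bavistin as the reference. Records the mean inhibition-zone diameter (mm) around each well.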

[2] = Antiglycation activity using bovine serum albumin incubated at 37 degC for 7 days by spectrofluorimetry; type: physicochemical
How it was run: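 Glycation of bovine serum albumin, with rutin as the reference standard. IC50 values are averages of triplicate runs.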

Urease = Urease (Canavalia ensiformis, UniProt P07374); test: Inhibition of jack bean urease assessed as reduction in ammonia production incubated at 30 degC for 15 mins by indophenol method
How it was run: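 Inhibition of jack bean urease, with thiourea as the reference standard. IC50 values are the average of triplicate runs.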

[3] = Inhibition of sheep stomach parietal cells gastric H+/K+-ATPase activity assessed as reduction in inorganic phosphorus production by Fiske Subbarow's method; type: tissue-based, Ovis aries; settings: for pIC50: read-out: IC50
How it was run: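 Inhibition of purified H+/K+-ATPase, with omeprazole as the reference. IC50 is the mean of triplicate runs.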

Escherichia coli [4] = test: Antibacterial activity against Escherichia coli at 50 ug/mL incubated for 24 hrs by agar well diffusion method; type: functional; settings: read-out: IZ
How it was run: (§2)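 Agar well diffusion against the bacterial isolate, with streptomycin as the reference drug. Read-out is the average diameter (mm) of the growth-inhibition zone around the well.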

Xanthomonas oryzae [5] = test: Antibacterial activity against Xanthomonas oryzae at 50 ug/mL incubated for 24 hrs by agar well diffusion method; type: functional; settings: read-out: IZ
Klebsiella pneumoniae [6] = test: Antibacterial activity against Klebsiella pneumoniae at 50 ug/mL incubated for 24 hrs by agar well diffusion method; type: functional; settings: read-out: IZ; how it was run: as §2
Staphylococcus [7] = test: Antibacterial activity against Coagulase positive Staphylococcus at 50 ug/mL incubated for 24 hrs by agar well diffusion method; type: functional; settings: read-out: IZ; how it was run: as §2
Aspergillus flavus [8] = test: Antifungal activity against Aspergillus flavus at 50 ug/mL incubated for 3 days by agar well diffusion method; type: functional; settings: 72 h, read-out: IZ; how it was run: as §1
Aspergillus niger [9] = test: Antifungal activity against Aspergillus niger at 50 ug/mL incubated for 3 days by agar well diffusion method; type: functional; settings: 72 h, read-out: IZ; how it was run: as §1
Fusarium verticillioides [10] = test: Antifungal activity against Fusarium moniliforme at 50 ug/mL incubated for 3 days by agar well diffusion method; type: functional; settings: 72 h, read-out: IZ; how it was run: as §1
Fusarium verticillioides [11] = test: Antifungal activity against Fusarium moniliforme incubated for 48 to 72 hrs by agar microdilution method; type: functional
How it was run: (§3)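 MIC by microdilution against the fungal strain, limited to compounds showing significant zones in the diffusion assay. Bavistin was used as the reference.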

Fusarium oxysporum [12] = test: Antifungal activity against Fusarium oxysporum incubated for 48 to 72 hrs by agar microdilution method; type: functional; how it was run: as §3
Escherichia coli [13] = test: Antibacterial activity against Escherichia coli incubated for 24 hrs by agar microdilution method; type: functional
Xanthomonas oryzae [14] = test: Antibacterial activity against Xanthomonas oryzae incubated for 24 hrs by agar microdilution method; type: functional
Klebsiella pneumoniae [15] = test: Antibacterial activity against Klebsiella pneumoniae incubated for 24 hrs by agar microdilution method; type: functional
Staphylococcus [16] = test: Antibacterial activity against Coagulase positive Staphylococcus incubated for 24 hrs by agar microdilution method; type: functional
Aspergillus flavus [17] = test: Antifungal activity against Aspergillus flavus incubated for 48 to 72 hrs by agar microdilution method; type: functional; how it was run: as §3
Aspergillus niger [18] = test: Antifungal activity against Aspergillus niger incubated for 48 to 72 hrs by agar microdilution method; type: functional; how it was run: as §3

Chain of Urease (P07374 whole entry): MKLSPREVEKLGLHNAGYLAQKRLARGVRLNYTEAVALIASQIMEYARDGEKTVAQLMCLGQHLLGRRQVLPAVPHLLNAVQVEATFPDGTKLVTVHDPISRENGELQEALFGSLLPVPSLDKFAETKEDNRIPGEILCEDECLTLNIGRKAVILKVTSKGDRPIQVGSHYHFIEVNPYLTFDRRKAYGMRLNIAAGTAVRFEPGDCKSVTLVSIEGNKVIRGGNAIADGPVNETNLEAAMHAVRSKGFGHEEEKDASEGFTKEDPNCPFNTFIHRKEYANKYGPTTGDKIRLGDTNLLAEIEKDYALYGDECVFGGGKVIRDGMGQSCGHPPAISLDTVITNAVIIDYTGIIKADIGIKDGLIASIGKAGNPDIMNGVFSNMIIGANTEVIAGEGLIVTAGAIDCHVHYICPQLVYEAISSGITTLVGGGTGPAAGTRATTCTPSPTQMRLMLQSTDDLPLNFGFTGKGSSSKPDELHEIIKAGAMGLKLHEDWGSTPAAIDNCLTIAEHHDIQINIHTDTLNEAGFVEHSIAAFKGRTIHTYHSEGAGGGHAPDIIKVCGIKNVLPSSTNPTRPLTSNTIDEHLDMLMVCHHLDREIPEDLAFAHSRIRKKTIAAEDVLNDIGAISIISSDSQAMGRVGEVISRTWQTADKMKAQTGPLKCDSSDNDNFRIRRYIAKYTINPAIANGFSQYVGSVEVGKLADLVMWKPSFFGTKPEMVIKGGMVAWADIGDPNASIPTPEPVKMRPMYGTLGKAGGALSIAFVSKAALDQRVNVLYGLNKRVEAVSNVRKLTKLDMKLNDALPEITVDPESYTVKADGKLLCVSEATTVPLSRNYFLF

SMILES | zone of inhibition at 50 µg/mL (Fusarium oxysporum [1]) | pIC50 [2] | pIC50 (Urease) | IC50 [3] | zone of inhibition at 50 µg/mL (Escherichia coli [4]) | zone of inhibition at 50 µg/mL (Xanthomonas oryzae [5]) | zone of inhibition at 50 µg/mL (Klebsiella pneumoniae [6]) | zone of inhibition at 50 µg/mL (Staphylococcus [7]) | zone of inhibition at 50 µg/mL (Aspergillus flavus [8]) | zone of inhibition at 50 µg/mL (Aspergillus niger [9]) | zone of inhibition at 50 µg/mL (Fusarium verticillioides [10]) | MIC (Fusarium verticillioides [11]) | MIC (Fusarium oxysporum [12]) | pIC50 [3] | MIC (Escherichia coli [13]) | MIC (Xanthomonas oryzae [14]) | MIC (Klebsiella pneumoniae [15]) | MIC (Staphylococcus [16]) | MIC (Aspergillus flavus [17]) | MIC (Aspergillus niger [18])
CC(C)[C@H](NC(=O)CNC(=O)OC(C)(C)C)C(=O)NCC(=O)N[C@H](C(=O)N1CCC[C@H]1C(=O)N1CCN(c2nsc3ccccc23)CC1)C(C)C (Boc-GVGVP-X1) | 6 mm | 3.60 | 3.53 | Not Active | 6 mm | 4 mm | 40.3 mm | 5 mm | 4 mm | 5 mm | 5 mm |  |  |  |  |  |  |  |  | 
CC(C)[C@H](NC(=O)CNC(=O)[C@H](Cc1ccccc1)NC(=O)CNC(=S)Nc1ccc(F)cc1)C(=O)N1CCC[C@H]1C(=O)N1CCN(c2nsc3ccccc23)CC1 (X2-GFGVP-X1) | 35 mm | 4.38 | 4.48 |  | 35 mm | 34 mm |  | 35 mm | 36 mm | 35 mm | 36 mm | 9.75 µg/mL (≈ 11.7 µM) | 11 µg/mL (≈ 13.3 µM) | 4.14 | 9 µg/mL (≈ 10.8 µM) | 7.5 µg | 8.5 µg/mL (≈ 10.2 µM) | 9 µg/mL (≈ 10.8 µM) | 10.2 µg/mL (≈ 12.3 µM) | 9.75 µg/mL (≈ 11.7 µM)
CC(C)[C@H](NC(=O)CNC(=S)Nc1ccc(F)cc1)C(=O)NCC(=O)N[C@H](C(=O)N1CCC[C@H]1C(=O)N1CCN(c2nsc3ccccc23)CC1)C(C)C (X2-GVGVP-X1) | 35 mm | 4.47 | 4.46 |  | 32 mm | 29 mm |  | 31 mm | 34 mm | 35 mm | 35 mm | 11 µg/mL (≈ 14.1 µM) | 13.2 µg/mL (≈ 16.9 µM) | 4.12 | 10.2 µg/mL (≈ 13.1 µM) | 9.5 µg | 10 µg/mL (≈ 12.8 µM) | 10.8 µg/mL (≈ 13.7 µM) | 12.8 µg/mL (≈ 16.3 µM) | 10.5 µg/mL (≈ 13.4 µM)
CC(C)[C@H](NC(=O)CNC(=O)[C@H](Cc1ccccc1)NC(=O)CNC(=O)Nc1ccccc1F)C(=O)N1CCC[C@H]1C(=O)N1CCN(c2nsc3ccccc23)CC1 ({NH(2-F-phenyl)-CO}-GFGVP-X1) | 29 mm | 4.28 | 4.39 |  | 30 mm | 28 mm |  | 29 mm | 28 mm | 29 mm | 26 mm | 10 µg/mL (≈ 12.3 µM) | 14 µg/mL (≈ 17.2 µM) | 3.96 | 12.8 µg/mL (≈ 15.7 µM) |  | 12.2 µg/mL (≈ 15 µM) | 12.2 µg/mL (≈ 15 µM) | 14.2 µg/mL (≈ 17.5 µM) | 14 µg/mL (≈ 17.2 µM)
CC(C)[C@H](NC(=O)CNC(=O)Nc1ccccc1F)C(=O)NCC(=O)N[C@H](C(=O)N1CCC[C@H]1C(=O)N1CCN(c2nsc3ccccc23)CC1)C(C)C ({NH(2-F-phenyl)-CO}-GVGVP-X1) | 22 mm | 4.27 | 4.38 |  | 25 mm | 23 mm |  | 25 mm | 24 mm | 25 mm | 26 mm | 15.5 µg/mL (≈ 20.2 µM) | 16.8 µg/mL (≈ 21.9 µM) | 4.00 | 15.8 µg/mL (≈ 20.6 µM) |  | 17 µg/mL (≈ 22.2 µM) | 16.8 µg/mL (≈ 21.9 µM) | 17.8 µg/mL (≈ 23.2 µM) | 16.8 µg/mL (≈ 21.9 µM)
